Screening results deposited in PubChem BioAssay by several laboratories.
TRPN1 ag: activates the zebrafish TRPN1 channel. activation, % at 3 µM. HEK293 zebrafish TRPN1-YFP, Fluo-8 calcium fluorescence; 100% = response to 87 µM carbachol. hit rate 0.18% among 220,000;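 active = activation above its plate's cutoff, the mean activation of test wells on that plate plus 3 SD, cut at about 19% in these data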
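Material: zebrafish TRPN1-YFP in HEK293 cells. Doses: one dose of 3 µM, 0.3% DMSO. Incubation: dye 1 h 37 °C plus 30 min RT. Measured by: intracellular calcium fluorescence with Fluo-8.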
GPR7 antagonist: human neuropeptides B/W receptor 1 antagonism; hit rate 1.1% among 290,000; P48145; inhibition, % at 4.4 µM; AID 1861; GPR7-expressing cells, fluorescence antagonist assay; in the data active = inhibition above about 16%, passing the limit was not always enough;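 note: cells stimulated with the agonist NPW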
Target sequence (P48145 whole entry, looked up): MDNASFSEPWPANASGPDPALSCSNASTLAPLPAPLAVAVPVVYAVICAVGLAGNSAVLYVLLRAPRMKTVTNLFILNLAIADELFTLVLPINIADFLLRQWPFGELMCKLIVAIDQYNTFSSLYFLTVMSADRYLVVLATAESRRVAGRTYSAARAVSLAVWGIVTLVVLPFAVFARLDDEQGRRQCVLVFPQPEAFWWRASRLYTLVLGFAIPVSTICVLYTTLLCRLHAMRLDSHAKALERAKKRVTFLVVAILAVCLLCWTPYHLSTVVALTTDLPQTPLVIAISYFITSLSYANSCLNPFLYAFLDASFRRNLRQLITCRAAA
TRPML3 ag: human mucolipin-3 channel agonism. Q8TDD5. HEK293 TRPML3-YFP, Fluo-8 calcium fluorescence; 100% = the carbachol control signal. activation, % at 3 µM. hit rate 0.29% among 220,000. AID 1448;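 active = activation above its plate's cutoff, the mean activation of the plate's test wells plus 3 SD, cut at about 12% in these data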
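Test system: HEK293 cells stably carrying human TRPML3-YFP; Doses: single dose, 3 µM final nominal compound, 0.3% DMSO final; Schedule: dye loading 1 h 37 °C then 30 min ambient, 125 s read; Technique: Fluo-8 calcium fluorescence; Benchmarks: high control carbachol 87 µM, low control DMSO.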
CRFBP-R2 agonist: CRF-BP/CRF-R2 complex agonism; hit rate 0.46% among 350,000; HEK293 CRF-R2/CRF-BP, calcium dye fluorescence (FLIPR); percent of saturating CRF peptide response; AID 588473; activation, % at 13.2 µM;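 active = activation of at least 50%, plus an integration ratio under a set limit after plate pattern correction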
CRFR2-BP antag: blocks CRF-induced signaling of the CRF-BP/CRF-R2 complex; HEK293 CRF-R2/CRF-BP, CRF-induced calcium fluorescence; inhibition, % at 11.8 µM; hit rate 0.59% among 350,000;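 active = inhibition of the ligand-induced calcium signal above about 50% at the single tested concentration, limit read from the data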
A number is an active result; i = inactive; nt = no result shown. A selection: hits, their analogues and other compounds. The true share with any hit is near 2%.

SMILES	TRPN1 ag	GPR7 antagonist	TRPML3 ag	CRFBP-R2 agonist	CRFR2-BP antag
CC1(C)C2CCC1(C)C(OCC[N+](C)(C)CC(=O)OC1CCCCC1)C2 (configuration not stated)	i	20	i	i	i
COc1ccccc1CC1CC(=O)N(c2ccc([N+](=O)[O-])cc2)C1=O (configuration not stated)	nt	nt	nt	i	i
COc1ccc2ccc(C(C)(C(C)=O)C(=O)OC(C)C)cc2c1 (configuration not stated)	nt	nt	nt	i	i
CC(C)Cc1nnc(NC(=O)C2CC(=O)N(c3ccc4c(c3)OCCO4)C2)s1 (configuration not stated)	nt	nt	nt	i	i
CC(C)CCC1(C)NC(=O)N(CC(=O)NCC(=O)Nc2ccc(F)c(F)c2F)C1=O (configuration not stated)	nt	nt	nt	i	i
O=C(CC(=O)c1c(F)cccc1Cl)c1ccccc1O	nt	i	nt	i	i
Cc1cccc(C)c1OCC(=O)Nc1oc(-c2ccccc2)c(-c2ccccc2)c1C#N	i	i	i	i	107
CCc1ccc[n+](-c2[nH]c(=O)sc2/C=N/NC([S-])=Nc2ccccc2)c1	i	i	i	85	i
COC(=O)Cn1cc(C(=O)OC)c2ccccc21	i	20.6	i	i	i
CN(C)CCCN(C(=O)c1ccc(S(=O)(=O)N2CCc3ccccc32)cc1)c1nc2c(Cl)cccc2s1	nt	i	nt	i	i
CC(NC(=O)Nc1ccc(F)cc1F)c1ccc2c(c1)OCO2 (configuration not stated)	nt	i	nt	i	i
CCOc1nc(C)ccc1-c1noc(-c2ccco2)n1	i	i	i	i	i
CCN1CCN(Cc2nnc(-c3ccc(C)cc3)o2)CC1	nt	i	nt	i	i
O=C(NCCc1cn2ccsc2n1)C1CCCCC1	i	i	i	i	i
O=C(C/C=N\OCc1ccc([N+](=O)[O-])cc1)Nc1ccc(Br)cc1	i	i	i	i	84
O=C(Oc1ccccc1)c1ccc(NC(=O)c2ccco2)cc1	i	i	i	i	78.6
C(#Cc1c(-c2ccsc2)sc2ccccc12)c1ccsc1	nt	nt	nt	i	i
CCCNC(=O)C(Cc1ccc(F)cc1)NC(=O)c1ccc(C#N)cc1 (configuration not stated)	nt	nt	nt	i	i
Cc1cc2c(cc(C(=O)OC(C)C(=O)NCc3ccc(F)cc3)n2C)o1 (configuration not stated)	nt	nt	nt	i	i
O=C(Nc1ccccc1)c1cccc(S(=O)(=O)Oc2ccc([N+](=O)[O-])cc2)c1	i	26	i	i	i
O=C(NCC1CCCO1)c1cc2nc(-c3ccco3)cc(C(F)(F)Cl)n2n1 (configuration not stated)	nt	i	nt	i	i
O=S(=O)(Nc1ccc(Cl)cc1)c1cccc2nsnc12	nt	i	nt	i	i
O=C(O)c1cnn(-c2nc(-c3ccc(Br)cc3)cs2)c1C(F)(F)F	nt	i	nt	i	i
Cc1nnc(NC(=O)C2CCCN(c3ncccn3)C2)s1 (configuration not stated)	i	i	i	i	56
CCOc1nc(C)ccc1-c1noc(-c2ccccn2)n1	i	i	i	i	111
SMILES	TRPN1 ag	GPR7 antagonist	TRPML3 ag	CRFBP-R2 agonist	CRFR2-BP antag
CCOC(=O)C[N+](C)(C)CCOC1CC2CCC1(C)C2(C)C (configuration not stated)	i	i	i	i	i
CCOC(=O)[C@H]1[C@H]2COc3ccccc3[C@@H]2N2C(=O)[C@@H](C)NC(=O)[C@@]12C	nt	nt	nt	i	i
N#CC1=C(N)OC2=C(C(=O)CCC2)C1c1ccccc1 (configuration not stated)	i	i	i	i	i
CC1(N=Cc2cc(Cl)ccc2O)COP(=O)(NC2CCCC2)OC1 (configuration not stated)	nt	nt	nt	i	i
COc1ccc(C(=O)c2sc3nc(-c4ccccc4)ccc3c2N)cc1OC	i	i	i	52	i
O=C1N/C(=N\S(=O)(=O)c2ccccc2)S/C1=C\c1cc([N+](=O)[O-])ccc1O	nt	i	nt	55	i
CC(=O)c1cccc(NC(=O)CCCOc2ccc(C)cc2)c1	i	i	i	i	i
O=C(CCC(=O)N1CCOc2ccccc21)NCCCN1CCN(Cc2ccccc2)CC1	nt	20.8	nt	i	i
Cc1ccc(S(=O)(=O)NCc2ccc(C(=O)NC3CCC(O)CC3)cc2)cc1C (configuration not stated)	nt	nt	nt	i	i
CN1CCc2c(sc3c2C(=O)NC(c2cccs2)N3)C1 (configuration not stated)	i	i	i	57.6	i
CC1(c2ccc(OC(F)F)cc2)NC(=O)N(CC(=O)c2ccc3c(c2)OCO3)C1=O (configuration not stated)	nt	nt	nt	86	i
CCN(C(=O)CSc1nc2cc(C(=O)O)ccc2c(=O)n1-c1ccccc1F)C1CCS(=O)(=O)C1 (configuration not stated)	nt	nt	nt	i	i
COc1cccc(/C=C2\SC(=S)N(NS(=O)(=O)c3ccccc3)C2=O)c1OC	nt	i	nt	i	63
COC(=O)c1ccc(CSc2nnc(N)s2)cc1	i	19	i	i	i
O=c1[nH]c2ccccc2nc1/C=C/c1ccc(O)cc1	i	i	i	104	i
COc1cc(/C=C2/SC(=S)N(Cc3ccccc3)C2=O)cc(Cl)c1O	nt	89.2	nt	171.3	i
Cc1ccccc1NS(=O)(=O)c1ccc(C)c(C(=O)N2CCOCC2)c1	nt	i	nt	i	54
CC1C(=O)N(Cc2cn(CCC3OCCCO3)nn2)CCS(=O)(=O)N1Cc1ccc(-c2ccc(Cl)cc2)cc1 (configuration not stated)	nt	nt	nt	i	52
CN(CCO)S(=O)(=O)c1ccc2c(c1)C(=NNC(N)=O)c1cc(S(=O)(=O)N(C)CCO)ccc1-2	i	i	i	i	85
CN(C(=O)CCN1C(=O)S/C(=C\c2ccccc2)C1=O)C1CCS(=O)(=O)C1 (configuration not stated)	nt	i	nt	i	i
O=C(CSc1nnc(Cc2cccs2)n1Cc1ccco1)Nc1ccc(Br)cc1	i	i	i	i	i
CCOc1ccc(NC(=O)[C@@H](NC(=O)c2ccccc2)[C@@H](C)CC)cc1	i	i	i	i	63
Cc1cccc(NS(=O)(=O)c2ccc(C)c(C(=O)N(C)C)c2)c1	nt	nt	nt	i	i
COC(=O)c1ccc(COC(=O)C2CCN(S(=O)(=O)c3ccc(C)c(C)c3)CC2)o1	nt	nt	nt	i	i
CC(C)Cn1c(SCC(=O)N2CCc3ccccc3C2)nc2cc(Cl)ccc2c1=O	i	i	i	i	118.0
O=C(Oc1cccc(C(=S)N2CCCCC2)c1)c1ccccc1	i	i	i	i	i
CCCCCCCCCCCC(=O)NC(Cc1ccc(OC)c([N+](=O)[O-])c1)C(=O)O (configuration not stated)	i	i	i	i	55
CNC(=S)NCCc1c[nH]c2ccc(OC)cc12	i	i	i	i	i
O=[N+]([O-])c1ccc(N2CCOCC2)cc1NCc1ccccc1	i	i	i	i	63.8
